According to publication PMC4770456 (Food chemistry, 2016):
Where two headings read alike, the source gives them in different places.

Legend:
NF-κB p65 = NF-κB p65 (Homo sapiens, UniProt Q04206); test: NF-κB p65 inhibitory assay; assay type: cell-based
K-Ras = K-Ras (Homo sapiens, UniProt P01116); test: K-Ras inhibitory assay; assay type: cell-based; conditions: for K-Ras (HT-29) IC50: HT-29 cells, EGF 5 ng/ml
How it was run: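 HT-29 cells in RPMI-1640 with penicillin/streptomycin were exposed to test compound for 3 h at 37°C, 5% CO2. They were then PBS-washed, stimulated with EGF (5 ng/ml, 2 min) and lysed with protease inhibitor. Protein was quantified, and Ras GTPase chemiluminescent ELISA used anti-K-Ras (1:5000, 1 h, room temperature) with HRP secondary and a luminescence read-out. IC50 from triplicate measurements.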

PARP-1 = PARP-1 (Homo sapiens, UniProt P09874); test: PARP-1 inhibitory assay; assay type: biochemical
PARP-1, sequence (P09874 whole entry): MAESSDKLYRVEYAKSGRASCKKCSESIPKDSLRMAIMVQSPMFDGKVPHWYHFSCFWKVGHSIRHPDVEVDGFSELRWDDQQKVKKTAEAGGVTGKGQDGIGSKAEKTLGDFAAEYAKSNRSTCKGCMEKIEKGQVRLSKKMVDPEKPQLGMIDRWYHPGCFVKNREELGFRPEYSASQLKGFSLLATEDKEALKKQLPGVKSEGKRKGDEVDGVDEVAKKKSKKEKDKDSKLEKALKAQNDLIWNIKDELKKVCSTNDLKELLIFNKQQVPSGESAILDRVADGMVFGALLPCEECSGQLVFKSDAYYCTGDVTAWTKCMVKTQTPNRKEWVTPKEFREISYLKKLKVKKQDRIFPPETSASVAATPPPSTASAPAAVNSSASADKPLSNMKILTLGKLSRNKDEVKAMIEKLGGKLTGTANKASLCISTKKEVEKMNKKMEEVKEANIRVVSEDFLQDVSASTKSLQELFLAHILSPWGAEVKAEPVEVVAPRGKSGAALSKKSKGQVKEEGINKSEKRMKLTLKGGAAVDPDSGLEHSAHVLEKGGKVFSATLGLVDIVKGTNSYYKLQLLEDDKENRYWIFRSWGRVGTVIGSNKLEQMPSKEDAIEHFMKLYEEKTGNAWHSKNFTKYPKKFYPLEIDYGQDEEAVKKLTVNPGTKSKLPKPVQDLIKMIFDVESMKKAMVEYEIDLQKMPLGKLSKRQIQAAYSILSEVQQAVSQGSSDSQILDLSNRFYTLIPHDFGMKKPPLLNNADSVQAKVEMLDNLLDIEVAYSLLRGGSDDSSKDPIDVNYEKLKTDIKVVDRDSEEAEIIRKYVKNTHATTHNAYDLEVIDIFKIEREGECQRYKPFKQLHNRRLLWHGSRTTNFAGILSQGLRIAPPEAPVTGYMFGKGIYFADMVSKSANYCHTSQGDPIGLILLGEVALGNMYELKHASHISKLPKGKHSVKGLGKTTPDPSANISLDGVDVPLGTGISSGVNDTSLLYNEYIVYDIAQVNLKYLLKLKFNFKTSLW
How it was run: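 Wells were histone-coated overnight at 4°C, blocked, then given activated DNA in PARP-1 and assay buffers. Test compound, diluted in 10% DMSO, was added before PARP-1 enzyme, followed by 1 h at 20°C. After washing, streptavidin-HRP was added (30 min, 20°C), then chemiluminescent substrate, with luminescence read at 410 nm. IC50 from triplicate measurements.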

HT-29 cells = test: SRB cytotoxicity assay; assay type: cell-based, human; conditions: for EC50: read-out: Cytotoxicity EC50
[1] = read-out: PARP-1 IC50, enzyme assay
[2] = read-out: Cytotoxicity (HT-29) IC50, HT-29 cells, 72 h, SRB

K-Ras, sequence (P01116 1-188 isoform P01116-2): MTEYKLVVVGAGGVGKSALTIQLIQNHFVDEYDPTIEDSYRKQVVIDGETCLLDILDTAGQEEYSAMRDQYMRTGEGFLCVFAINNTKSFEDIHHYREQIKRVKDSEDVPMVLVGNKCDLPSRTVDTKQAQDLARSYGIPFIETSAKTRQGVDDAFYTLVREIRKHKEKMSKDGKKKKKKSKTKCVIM
NF-κB p65, sequence (Q04206 whole entry): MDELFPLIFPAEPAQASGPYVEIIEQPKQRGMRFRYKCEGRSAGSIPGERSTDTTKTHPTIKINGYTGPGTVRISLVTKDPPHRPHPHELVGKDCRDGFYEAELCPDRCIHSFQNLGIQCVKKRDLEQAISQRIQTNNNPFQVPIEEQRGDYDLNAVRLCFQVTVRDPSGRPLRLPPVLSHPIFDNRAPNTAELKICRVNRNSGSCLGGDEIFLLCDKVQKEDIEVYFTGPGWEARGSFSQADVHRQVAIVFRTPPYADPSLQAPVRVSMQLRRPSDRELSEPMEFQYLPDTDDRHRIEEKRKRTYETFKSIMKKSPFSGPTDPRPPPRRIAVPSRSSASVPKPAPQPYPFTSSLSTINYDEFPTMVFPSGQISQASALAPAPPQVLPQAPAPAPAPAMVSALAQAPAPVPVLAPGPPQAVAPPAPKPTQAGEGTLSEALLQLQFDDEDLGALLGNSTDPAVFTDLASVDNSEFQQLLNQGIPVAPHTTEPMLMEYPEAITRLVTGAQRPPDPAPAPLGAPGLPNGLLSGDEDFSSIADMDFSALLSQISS

SMILES | NF-κB (HeLa) IC50 (NF-κB p65; p65, HeLa cells, TNFα) | K-Ras (HT-29) IC50 (K-Ras) | IC50 (PARP-1; [1]) [nM] | IC50 (HT-29 cells; [2]) [nM] | EC50 (HT-29 cells; HT-29 cells, 72 h, SRB) [nM] | also measured
CC=Cc1cc(OC)cc(C(C)C(O)c2cc(OC)c(OC)c(OC)c2)c1 (centres unmarked) [Compound 1] | Not active | – | – | – | – | NF-κB inhibitory activity (in words) (NF-κB p65; HeLa cells): no NF-κB inhibitory activity; IC50 (K-Ras): 10500 nM; IC50 (PARP-1): 3040 nM
C=CCc1cc(OC)c(OC(C)C(OC(C)=O)c2ccc(OC)c(OC)c2)c(OC)c1 (stereo not drawn) [Compound 2, benzenemethanol, α-[(1, R)-1-[2,6-dimethoxy-4-(2-propen-1-yl)phenoxy]ethyl]-3,4-dimethoxy-1-acetate] | – | Not active | 1 | – | – | –
C=CCc1cc(OC)c(OC(C)C(OC(C)=O)c2ccc3c(c2)OCO3)c(OC)c1 (stereo not drawn) [Compound 4, 1,3-benzodioxole-5-methanol,α-[1-[2,6-dimethoxy-4-(2-propenyl)phenoxy]ethyl]-acetate] | – | Not active | – | 24 | 24 | IC50 (NF-κB p65; read-out: NF-κB (HeLa) IC50, p65, HeLa cells, TNFα): 3.4 nM
C/C=C/c1cc(OC)c2c(c1)C(C)C(c1cc(OC)c(OC)c(OC)c1)O2 (centres unmarked) [Compound 5, benzofuran, 2,3-dihydro-7-methoxy-3-methyl-5-(1E)-1-yl-2-(3,4,5-trimethoxyphenyl)] | Not active | Not active | 3110 | 3 | 3 | –
CC(=O)O[C@H]1C(=O)[C@@]2(C)[C@H]([C@H](OC(=O)c3ccccc3)[C@]3(O)C[C@H](OC(=O)[C@H](O)[C@@H](NC(=O)c4ccccc4)c4ccccc4)C(C)=C1C3(C)C)[C@]1(OC(C)=O)CO[C@@H]1C[C@@H]2O [paclitaxel, reference compound] | – | – | – | – | – | EC50 (HT-29 cells; Homo sapiens, HT-29, 72 h): 0.5 nM; IC50 (HT-29 cells; Homo sapiens, HT-29, read-out: Cytotoxicity (HT-29) IC50): 0.5 nM
